Test results: ChEMBL document CHEMBL2401672, “2-[(3aR,4R,5S,7aS)-5-{(1S)-1-[3,5-bis(trifluoromethyl)phenyl]-2-hydroxyethoxy}-4-(2-methylphenyl)octahydro-2H-isoindol-2-yl]-1,3-oxazol-4(5H)-one: a potent human NK1 receptor antagonist with multiple clearance pathways” (J Med Chem, 2013)
Values belong to the compound of their own block, whether it stands above or below them. Active and inactive are the calls of the source. No cut-off for these calls is given here.

What was measured:
Rhesus monkey [1] = assay: Ex vivo NK1 receptor occupancy in rhesus monkey brain assessed as concentration required for 90% occupancy at 67 nM plasma concentration by PET imaging analysis; format: functional, Macaca mulatta
[2] = target: T1, Nuclear receptor subfamily 1 group I member 2 (Homo sapiens, UniProt O75469); assay: Agonist activity at human PXR at 3.4 uM relative to rifampicin
T1 sequence (O75469 whole entry): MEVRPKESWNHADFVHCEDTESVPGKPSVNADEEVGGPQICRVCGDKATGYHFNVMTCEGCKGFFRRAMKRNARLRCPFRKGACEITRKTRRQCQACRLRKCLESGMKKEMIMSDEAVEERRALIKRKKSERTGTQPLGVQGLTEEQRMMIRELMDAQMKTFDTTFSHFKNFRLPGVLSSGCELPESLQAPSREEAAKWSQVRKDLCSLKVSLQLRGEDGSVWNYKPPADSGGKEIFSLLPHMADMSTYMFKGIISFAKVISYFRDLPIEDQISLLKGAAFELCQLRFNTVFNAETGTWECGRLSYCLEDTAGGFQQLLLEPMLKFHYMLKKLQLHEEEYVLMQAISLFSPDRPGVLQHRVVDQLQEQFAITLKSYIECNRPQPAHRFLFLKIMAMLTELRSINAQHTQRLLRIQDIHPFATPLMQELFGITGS
Procedure, shortened: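 PXR agonism was measured in human hepatocytes with test compound at 3.4 μM, and the response was expressed as % relative to rifampicin.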

Cytochrome P450 2C9 = Cytochrome P450 2C9 (Homo sapiens, UniProt P11712); assay: Inhibition of human CYP2C9; format: ADME
Cytochrome P450 2D6 = Cytochrome P450 2D6 (Homo sapiens, UniProt P10635); assay: Inhibition of human CYP2D6; format: ADME
Cytochrome P450 3A4 = Cytochrome P450 3A4 (Homo sapiens, UniProt P08684); assay: Inhibition of human CYP3A4; format: ADME
Cytochrome P450 2C8 = target: T2, Cytochrome P450 2C8 (Homo sapiens, UniProt P10632); assay: Inhibition of human CYP2C8; format: ADME
T2 sequence (P10632 whole entry): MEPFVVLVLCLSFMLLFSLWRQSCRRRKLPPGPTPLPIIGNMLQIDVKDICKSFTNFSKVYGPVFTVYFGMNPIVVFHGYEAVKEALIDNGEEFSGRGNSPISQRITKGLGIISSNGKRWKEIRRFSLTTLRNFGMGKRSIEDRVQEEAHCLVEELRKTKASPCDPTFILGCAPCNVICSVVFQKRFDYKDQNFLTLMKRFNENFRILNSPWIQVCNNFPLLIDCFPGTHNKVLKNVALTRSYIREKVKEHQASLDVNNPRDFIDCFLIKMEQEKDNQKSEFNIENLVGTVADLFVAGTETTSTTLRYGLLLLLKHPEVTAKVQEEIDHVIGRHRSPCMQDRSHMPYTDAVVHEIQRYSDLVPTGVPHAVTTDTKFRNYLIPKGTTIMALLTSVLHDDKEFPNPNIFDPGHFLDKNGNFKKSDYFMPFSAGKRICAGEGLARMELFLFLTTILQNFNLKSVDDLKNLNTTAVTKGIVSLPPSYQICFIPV

[3] = Metabolic stability in human hepatocytes assessed as compound remaining at 1 uM after 24 hrs; format: ADME, cell-based, Hepatocyte; details: read-out: Stability
Procedure, shortened: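 Tritium-labelled compound at 1 μM was incubated with cultured human hepatocytes (300 000 cells per incubation) for 24 h, followed by metabolite profiling.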

[4] = Oral bioavailability in dog 1 mg/kg; format: ADME, organism-based, Canis lupus familiaris; details: in vivo
Procedure, shortened: (§1)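 Rat PK used 1 mg/kg iv and 2 mg/kg po, while dog and monkey received 0.5 mg/kg iv and 1 mg/kg po. Oral dosing was given as a solution, either in ethanol/PEG400/water (20:40:40, v/v/v) or in Inwittor 742/Tween 80, depending on the compound. Plasma CLp, Vdss, t1/2 and F% were derived from these studies.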

[5] = Oral bioavailability in monkey 1 mg/kg; format: ADME, organism-based, Macaca mulatta; details: rhesus monkey, in vivo; procedure, shortened: as §1
[6] = Oral bioavailability in rat at 2 mg/kg; format: ADME, organism-based; details: in vivo; procedure, shortened: as §1
[7] = Half life in dog at 0.5 mg/kg, iv and 1 mg/kg, po; format: ADME, organism-based, Canis lupus familiaris; details: in vivo; procedure, shortened: as §1
[8] = Half life in monkey at 0.5 mg/kg, iv and 1 mg/kg, po; format: ADME, organism-based, Macaca mulatta; details: rhesus monkey, in vivo; procedure, shortened: as §1
[9] = Half life in rat at 1 mg/kg, iv and 2 mg/kg, po; format: ADME, organism-based; details: in vivo; procedure, shortened: as §1
[10] = Volume of distribution at steady state in monkey at 0.5 mg/kg, iv and 1 mg/kg, po; format: ADME, organism-based, Macaca mulatta; details: rhesus monkey, in vivo, read-out: Vdss; procedure, shortened: as §1
[11] = Volume of distribution at steady state in rat at 1 mg/kg, iv and 2 mg/kg, po; format: ADME, organism-based; details: in vivo, read-out: Vdss; procedure, shortened: as §1
[12] = Volume of distribution at steady state in dog at 0.5 mg/kg, iv and 1 mg/kg, po; format: ADME, organism-based, Canis lupus familiaris; details: in vivo, read-out: Vdss; procedure, shortened: as §1
[13] = Plasma clearance in monkey at 0.5 mg/kg, iv and 1 mg/kg, po; format: ADME, organism-based, Macaca mulatta; details: rhesus monkey; procedure, shortened: as §1
[14] = Plasma clearance in rat at 1 mg/kg, iv and 2 mg/kg, po; format: ADME, organism-based; procedure, shortened: as §1
[15] = Plasma clearance in dog at 0.5 mg/kg, iv and 1 mg/kg, po; format: ADME, organism-based, Canis lupus familiaris; procedure, shortened: as §1
Rhesus monkey [16] = assay: Ex vivo NK1 receptor occupancy in rhesus monkey brain assessed as concentration required for 50% occupancy at 13 nM plasma concentration by PET imaging analysis; format: functional, Macaca mulatta
Gerbillinae [17] = assay: Antagonist activity at NK1 receptor in iv dosed gerbil brain assessed as inhibition of GR73632-induced foot tapping after 1 hr; format: functional, organism-based
Procedure, shortened: (§2)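 Gerbils received the antagonist iv 1 h before central administration of the NK1 agonist GR73632. Hind-foot tapping was scored. ID50 (mg/kg) was derived for blockade of tapping, and plasma and brain IC50 (nM) were derived from drug levels at 1 h […].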

Gerbillinae [18] = assay: Antagonist activity at NK1 receptor in iv dosed gerbil plasma assessed as inhibition of GR73632-induced foot tapping after 1 hr; format: functional, organism-based; procedure, shortened: as §2
Gerbillinae [19] = assay: Antagonist activity at NK1 receptor in iv dosed gerbil assessed as inhibition of GR73632-induced foot tapping after 1 hr; format: functional; details: read-out: ID50 (the source's name); procedure, shortened: as §2
Gerbillinae [20] = assay: Antagonist activity at NK1 receptor in iv dosed gerbil assessed as inhibition of GR73632-induced foot tapping; format: functional, organism-based; procedure, shortened: as §2
Neuromedin-K receptor = target: T3, Neuromedin-K receptor (Homo sapiens, UniProt P29371); assay: Binding affinity to human NK3 receptor
T3 sequence (P29371 whole entry): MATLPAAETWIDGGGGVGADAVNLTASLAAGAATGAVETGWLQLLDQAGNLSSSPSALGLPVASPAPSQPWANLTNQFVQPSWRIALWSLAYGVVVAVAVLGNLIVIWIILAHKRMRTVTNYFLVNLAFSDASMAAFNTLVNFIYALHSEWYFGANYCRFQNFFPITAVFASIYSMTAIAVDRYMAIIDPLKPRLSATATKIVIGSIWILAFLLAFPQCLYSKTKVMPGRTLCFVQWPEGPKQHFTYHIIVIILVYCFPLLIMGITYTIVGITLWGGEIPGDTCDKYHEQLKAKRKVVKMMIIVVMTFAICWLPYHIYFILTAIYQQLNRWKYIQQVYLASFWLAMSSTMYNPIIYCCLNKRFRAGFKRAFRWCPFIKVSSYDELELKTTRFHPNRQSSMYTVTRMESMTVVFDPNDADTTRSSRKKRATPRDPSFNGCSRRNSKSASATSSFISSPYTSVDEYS

Substance-K receptor = target: T4, Substance-K receptor (Homo sapiens, UniProt P21452); assay: Binding affinity to human NK2 receptor
T4 sequence (P21452 whole entry): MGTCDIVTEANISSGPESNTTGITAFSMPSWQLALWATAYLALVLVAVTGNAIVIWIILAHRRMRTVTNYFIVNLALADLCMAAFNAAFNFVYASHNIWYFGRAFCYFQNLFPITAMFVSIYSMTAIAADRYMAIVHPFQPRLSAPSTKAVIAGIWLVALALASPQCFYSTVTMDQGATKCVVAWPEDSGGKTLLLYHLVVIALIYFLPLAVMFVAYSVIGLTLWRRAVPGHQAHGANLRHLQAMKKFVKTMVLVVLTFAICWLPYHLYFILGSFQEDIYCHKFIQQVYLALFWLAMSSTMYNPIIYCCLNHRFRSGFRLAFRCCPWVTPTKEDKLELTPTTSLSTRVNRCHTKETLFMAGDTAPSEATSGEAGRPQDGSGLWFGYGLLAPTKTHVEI

Substance-P receptor [21] = target: T5, Substance-P receptor (Homo sapiens, UniProt P25103); assay: Displacement of [125I]substance P from human NK1 receptor expressed in CHO cells in presence of human serum; format: cell-based
Procedure, shortened: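 Inhibition of [¹²⁵I]substance P binding to human NK1 receptor in vitro, with 50% human serum added to the binding medium; IC₅₀ (nM) derived.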

Substance-P receptor [22] = target: T5, Substance-P receptor; assay: Antagonist activity at human NK1 receptor expressed in CHO cells assessed as IP1 generation measured as remaining substance P response at 100 nM

T5 sequence (P25103 whole entry): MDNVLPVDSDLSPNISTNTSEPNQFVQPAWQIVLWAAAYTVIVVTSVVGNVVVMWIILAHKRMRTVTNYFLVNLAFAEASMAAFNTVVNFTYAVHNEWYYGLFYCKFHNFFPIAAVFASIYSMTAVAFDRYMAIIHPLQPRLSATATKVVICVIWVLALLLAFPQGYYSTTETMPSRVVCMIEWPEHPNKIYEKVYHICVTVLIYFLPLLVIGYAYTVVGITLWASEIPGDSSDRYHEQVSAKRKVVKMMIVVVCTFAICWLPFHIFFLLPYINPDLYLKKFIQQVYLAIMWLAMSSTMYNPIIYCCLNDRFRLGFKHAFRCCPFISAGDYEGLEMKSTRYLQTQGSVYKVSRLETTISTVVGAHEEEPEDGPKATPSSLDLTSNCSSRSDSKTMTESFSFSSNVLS
Chain of Cytochrome P450 3A4 (P08684 whole entry): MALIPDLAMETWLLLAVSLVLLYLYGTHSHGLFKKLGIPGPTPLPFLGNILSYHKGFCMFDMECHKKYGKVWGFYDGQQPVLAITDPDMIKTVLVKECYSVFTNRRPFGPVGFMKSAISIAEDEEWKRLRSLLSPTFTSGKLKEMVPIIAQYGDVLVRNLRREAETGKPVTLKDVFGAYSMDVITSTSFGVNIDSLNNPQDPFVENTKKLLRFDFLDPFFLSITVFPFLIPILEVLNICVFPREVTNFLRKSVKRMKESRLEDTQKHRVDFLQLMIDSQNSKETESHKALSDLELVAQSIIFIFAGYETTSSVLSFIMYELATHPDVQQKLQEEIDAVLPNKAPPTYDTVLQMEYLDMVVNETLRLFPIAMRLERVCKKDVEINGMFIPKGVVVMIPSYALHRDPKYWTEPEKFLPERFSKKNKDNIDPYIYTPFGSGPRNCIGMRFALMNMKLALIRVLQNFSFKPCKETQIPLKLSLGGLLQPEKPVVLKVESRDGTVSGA
Chain of Cytochrome P450 2D6 (P10635 whole entry): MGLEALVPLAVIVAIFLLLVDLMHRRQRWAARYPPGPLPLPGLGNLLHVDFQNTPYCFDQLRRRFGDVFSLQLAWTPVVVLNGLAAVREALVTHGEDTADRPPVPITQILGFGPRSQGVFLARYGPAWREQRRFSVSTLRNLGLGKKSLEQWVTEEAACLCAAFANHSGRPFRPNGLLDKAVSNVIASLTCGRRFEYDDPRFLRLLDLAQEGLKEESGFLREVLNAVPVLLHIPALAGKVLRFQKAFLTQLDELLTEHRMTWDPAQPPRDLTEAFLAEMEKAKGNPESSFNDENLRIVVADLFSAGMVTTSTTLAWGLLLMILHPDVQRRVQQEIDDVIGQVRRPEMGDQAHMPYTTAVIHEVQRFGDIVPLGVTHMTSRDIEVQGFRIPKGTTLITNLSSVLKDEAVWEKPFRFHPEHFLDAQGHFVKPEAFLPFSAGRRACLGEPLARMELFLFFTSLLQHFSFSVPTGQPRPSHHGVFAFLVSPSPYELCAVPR
Chain of Cytochrome P450 2C9 (P11712 whole entry): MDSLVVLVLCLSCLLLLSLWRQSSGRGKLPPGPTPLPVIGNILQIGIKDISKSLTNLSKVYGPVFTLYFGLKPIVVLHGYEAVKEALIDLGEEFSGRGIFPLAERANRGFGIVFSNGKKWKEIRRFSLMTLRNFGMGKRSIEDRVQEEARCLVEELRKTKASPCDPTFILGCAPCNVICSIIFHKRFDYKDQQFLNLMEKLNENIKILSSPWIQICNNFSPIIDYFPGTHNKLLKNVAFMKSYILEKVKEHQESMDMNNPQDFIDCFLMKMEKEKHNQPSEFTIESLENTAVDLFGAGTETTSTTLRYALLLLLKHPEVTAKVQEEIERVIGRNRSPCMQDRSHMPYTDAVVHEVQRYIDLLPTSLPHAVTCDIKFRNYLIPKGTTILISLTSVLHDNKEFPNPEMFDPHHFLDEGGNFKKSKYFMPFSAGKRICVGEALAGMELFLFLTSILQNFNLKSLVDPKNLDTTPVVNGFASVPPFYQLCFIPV

- Activity [2]: 14%
- IC50 (Cytochrome P450 2C9): 41 µM
- IC50 (Cytochrome P450 2D6): 61 µM
- IC50 (Cytochrome P450 3A4): 15 µM
- IC50 (Cytochrome P450 2C8): 21 µM
- remaining at 24 h, 1 µM [3]: 68%
- bioavailability [4]: 38%
- bioavailability [5]: 66%
- bioavailability [6]: 92%
- half-life [7]: 11 h
- half-life [8]: 13 h
- half-life [9]: 4.7 h
- Vd [10]: 5.7 L/kg
- Vd [11]: 3.1 L/kg
- Vd [12]: 1.2 L/kg
- clearance [13]: 8 mL/min/kg
- clearance [14]: 7.5 mL/min/kg
- clearance [15]: 1.4 mL/min/kg
- IC50 (Gerbillinae [17]): 0.008 µM
- IC50 (Gerbillinae [18]): 0.005 µM
- inhibition (Gerbillinae [20]): Active
- IC50 (Neuromedin-K receptor): 2.5 µM
- IC50 (Substance-K receptor): 7.2 µM
- IC50 (Substance-P receptor [21]): 0.00075 µM
- residual activity (Substance-P receptor [22]): 3%
Compound: Cc1ccccc1[C@H]1[C@@H]2CN(C3=NC(=O)CO3)C[C@H]2CC[C@@H]1O[C@H](CO)c1cc(C(F)(F)F)cc(C(F)(F)F)c1
- Occ90 (Rhesus monkey [1]): 22 nM
- Occ50 (Rhesus monkey [16]): 13 nM
- ED50 (Gerbillinae [19]): 0.03 mg/kg

- bioavailability [6]: 40%
- IC50 (Gerbillinae [17]): 0.0077 µM
- inhibition (Gerbillinae [20]): Active
- IC50 (Neuromedin-K receptor): 2.4 µM
- IC50 (Substance-K receptor): 2.4 µM
- residual activity (Substance-P receptor [22]): 5%
Compound: C[C@@H](O[C@H]1CC[C@@H]2CN(C3=CC(=O)CC3)C[C@H]2[C@@H]1c1ccc(F)cc1)c1cc(C(F)(F)F)cc(C(F)(F)F)c1 [SERLOPITANT]
- Occ90 (Rhesus monkey [1]): 67 nM
- Occ50 (Rhesus monkey [16]): 9 nM
- ED50 (Gerbillinae [19]): 0.08 mg/kg
